Data set [1] can be described thus: Aqueous solubility at pH 3.2. It counts as physicochemical. The conditions noted are these: aqueous solution. Summed up:
(§1)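 Thermodynamic solubility from a slurry. Sonicated 20 min at room temperature, 10 min at 50 °C, then 10 min at room temperature, and agitated at least two days at room temperature. Residual solid was checked for crystallinity by polarized light microscopy. Slurry centrifuged 15,000 rpm at 20 °C for 20 min. Supernatant assayed by HPLC and its pH measured. Values are typically means of two measurements.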

The nature of data set [2]: Chemical stability assessed as compound remaining in aqueous buffer at pH 7.4 after 8 hrs. Type of data set: physicochemical. To be noted: read-out: Stability. Summed up:
(§2)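 Compound held 8 h at room temperature in DMSO or in pH 7.4 buffer. Percent remaining determined by LC/MS.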

A short description of data set [3]: Chemical stability assessed as compound remaining in DMSO after 8 hrs. It counts as physicochemical. To be noted: read-out: Stability. The gist of the method:
as §2

The nature of data set [4]: Aqueous solubility at pH 2.5. It counts as physicochemical. The conditions noted are these: aqueous solution. The gist of the method:
as §1

A short description of data set [5]: Aqueous solubility at pH 3.5. To be noted: aqueous solution. Type of data set: physicochemical. Summed up:
as §1

Data set [6] can be described thus: AUC (0 to infinity) in Sprague-Dawley rat at 5 mg/kg, iv. It counts as ADME, organism-based. Further details: time infinity, dose 5 mg/kg, route intravenous. The conditions noted are these: plasma. Summed up:
(§3)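 Male Sprague–Dawley rats (n = 3) dosed iv, prodrug at a dose equivalent to 5 mg/kg of parent, compared with an equivalent iv dose of parent. Plasma profiles of both prodrug and released parent were determined, giving AUC_INF and elimination half-life.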

The nature of data set [7]: Half life in Sprague-Dawley rat at 5 mg/kg, iv. Type of data set: ADME, organism-based. Further details: dose 5 mg/kg, route intravenous. The conditions noted are these: in vivo. Summed up: as §3
Data set [8] is described as follows: Permeability across MDCK cells. Type of data set: ADME, cell-based, Canis lupus familiaris. To be noted: dog, read-out: permeability.
The nature of data set [9]: Oral bioavailability in Sprague-Dawley rat at 10 mg/kg. The conditions noted are these: in vivo. It counts as ADME, organism-based. Summed up: (§4)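 Male Sprague–Dawley rats (n = 3) dosed orally, prodrug at a dose equivalent to 10 mg/kg of parent, compared with an equivalent oral dose of parent. Parent levels measured in plasma; AUC_INF derived from the plasma profile. Bioavailability is expressed with respect to the parent compound.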

Data set [10] in a line: AUC (0 to infinity) in Sprague-Dawley rat at 10 mg/kg, po. To be noted: plasma. Further details: time infinity, dose 10 mg/kg, route oral. Type of data set: ADME, organism-based. Summed up: as §4
Data set [11] can be described thus: Aqueous solubility at pH 7.8. Type of data set: physicochemical. To be noted: aqueous solution. The gist of the method: as §1

Structures are written as SMILES. ≈ marks a conversion by molar mass, not a printed value.

This is an account of results in ChEMBL document CHEMBL1152886, “Water-soluble prodrugs of an Aurora kinase inhibitor” (Bioorg Med Chem Lett, 2009).

In general, solubility refers to how much of the substance goes into solution per volume. The low end stands for a poorly soluble substance, the high end for a readily soluble substance. By AUC(0-inf) is commonly meant the area under the concentration-time curve extrapolated to infinity. One may read the half-life as the time needed for the level to fall by half in the phase considered. By bioavailability is commonly meant dose-corrected exposure relative to a reference, in per cent. Read a low bioavailability as little systemic uptake.

In turn, `CC(C)C(=O)OCn1cc(CCNc2ncnc3ccsc23)s/c1=N\C(=O)Nc1cccc(Cl)c1` yielded a solubility in data set [1] of 170 µg/mL (≈ 320 µM).

Take `CC(=O)OCn1cc(CCNc2ncnc3ccsc23)s/c1=N\C(=O)Nc1cccc(Cl)c1`: the remaining at 8 h in [2] and in data set [3] was 100% throughout. The same molecule returned a solubility in data set [4] of 120 µg/mL (≈ 239 µM).

On to `O=C(/N=c1\sc(CCNc2ncnc3ccsc23)cn1COC(=O)CC1CCNCC1)Nc1cccc(Cl)c1`, for which the remaining at 8 h in data set [2] and in [3] was 100% in each case. The amount in solution in data set [5] (solubility) came to 2500 µg/mL (≈ 4270 µM).

For the molecule `CC(C)(C)C(=O)OCn1cc(CCNc2ncnc3ccsc23)s/c1=N\C(=O)Nc1cccc(Cl)c1`, the remaining at 8 h in data set [2] and in data set [3] was 100% each time. For the same molecule, the solubility in data set [1] turned out to be 280 µg/mL (≈ 514 µM).

With `CNCC(=O)OCn1cc(CCNc2ncnc3ccsc23)s/c1=N\C(=O)Nc1cccc(Cl)c1`, the remaining at 8 h in [2] and in data set [3] was 0% each time.

Take `O=C(/N=c1\sc(CCNc2ncnc3ccsc23)cn1COC(=O)C1CCNCC1)Nc1cccc(Cl)c1`: the remaining at 8 h in data set [2] stood at 52%; in [3] it was 84%.

Regarding `O=C(/N=c1\sc(CCNc2ncnc3ccsc23)cn1COP(=O)(O)O)Nc1cccc(Cl)c1`, the AUC(0-inf) in [6] stood at 1910 ng·h/mL; in data set [10], 2200 ng·h/mL. This molecule gave a half-life in data set [7] of 0.5 h. The Papp in data set [8] is less than 1 ×10⁻⁶ cm/s. Besides, the bioavailability in data set [9] came to 44%. Further, the remaining at 8 h in data set [2] and in data set [3] was 100% each time. In addition, in [11], the concentration in solution (solubility) was 4700 µg/mL (≈ 8690 µM).

For the molecule `CS(=O)(=O)O.O=C(Nc1cccc(Cl)c1)Nc1ncc(CCNc2ncnc3ccsc23)s1` [SNS-314 MESYLATE], the AUC(0-inf) amounted to 2090 ng·h/mL in [6] and 3650 ng·h/mL in data set [10]. In addition, the half-life in data set [7] is 2.1 h. Moreover, the bioavailability in data set [9] is 72%. In addition, in data set [1], the solubility amounted to 14 µg/mL.
